Hits are enriched below; roughly 2.9% of the tested compounds scored in any of these assays.
OX1R antag-1: OX1R (human) antagonism; O43613; inhibition, % at 6.6 µM; 330,000 compounds, 1.8% hits; OX1R-expressing cells, FRET antagonist read-out; in the data active = inhibition mostly above about 38%, no sharp cut-off; inactive = mostly below about 40%
Target sequence (O43613 whole entry, looked up): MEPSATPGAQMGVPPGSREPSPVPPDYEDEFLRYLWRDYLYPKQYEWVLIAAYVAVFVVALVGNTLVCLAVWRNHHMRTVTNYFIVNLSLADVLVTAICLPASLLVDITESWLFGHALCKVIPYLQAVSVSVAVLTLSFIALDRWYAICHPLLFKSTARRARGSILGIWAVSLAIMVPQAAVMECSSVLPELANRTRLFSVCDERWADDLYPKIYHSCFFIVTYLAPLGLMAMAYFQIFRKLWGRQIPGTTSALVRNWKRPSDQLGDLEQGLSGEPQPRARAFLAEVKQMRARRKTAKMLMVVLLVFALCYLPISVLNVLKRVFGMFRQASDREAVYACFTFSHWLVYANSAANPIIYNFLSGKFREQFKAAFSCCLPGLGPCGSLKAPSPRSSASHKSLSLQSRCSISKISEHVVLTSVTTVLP
CHO parental Ca: signal in parental CHO cells, OX1R antagonist counter-screen; inhibition, % at 5.6 µM; 330,000 compounds, 0.63% hits; parental CHO-K1, ATP-induced calcium, Fluo-8 fluorescence;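 active = inhibition above that plate's mean sample inhibition plus 3 SD, cut at about 26% in these data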
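Measured by: calcium-sensitive Fluo-8 fluorescence / Test system: CHO parental line / Controls: ATP-challenged DMSO wells low, unchallenged DMSO wells high / Measure: % inhibition / Compound: single nominal dose of 5.6 µM per compound / Replicates: single well per compound, no replicates / Reagent: ATP as calcium-mobilizing challenge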
M1 ag parental: M1 agonist counterscreen hit in parental CHO-K1 cells; activation, % at 3 µM; AID 602248; Fluo-8 calcium fluorescence; scaled to maximal ATP response, vehicle zero; 360,000 compounds, 0.48% hits; in the data active = activation above about 15%;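 note: untransfected CHO-K1 host cells lacking M1 receptor as counterscreen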
OX1R antag-2: blocks the human orexin 1 receptor; O43613; CHO/OX1R cells, Fluo-8 calcium fluorescence, orexin A; inhibition, % at 5 µM; 330,000 compounds, 0.43% hits; AID 434989;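 active = inhibition above its plate's threshold, mean inhibition of all tested compounds on the plate plus 3 SD, cut at about 37% in these data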
CHO-K1 Ca antag: counter-screen for M1 antagonists: effect in parental CHO-K1 cells; ATP-induced calcium, Fluo-8 fluorescence; inhibition, % at 3 µM; 360,000 compounds, 0.6% hits; AID 602250;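 active = inhibition above a per-plate cutoff, the plate's mean sample inhibition plus 3 SD, cut at about 24% in these data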
M1 PAM parental: counter-screen for M1 PAMs: effect in parental CHO-K1 cells; 360,000 compounds, 0.02% hits; activation, % at 3 µM; AID 602247; ATP EC20, Fluo-8 calcium fluorescence; 0% at ATP EC20, 100% at ATP max;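 active = activation above the run cutoff, the mean activation of all test compounds plus 3 SD, cut at about 40% in these data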;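 note: peak over basal fluorescence ratio in a 140 s read after ATP addition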
Of the large screens only hits and unclear results are named; the others gave an inactive call.

CCOc1ccccc1NC(=O)CSc1nc2cccnc2n1C	OX1R antag-1 52.5
O=C(NNC(=O)c1ccccc1[N+](=O)[O-])c1cccs1	none
CCCC(=O)Nc1cc(-c2nn(C)c(=O)c3ccccc23)ccc1OC	CHO-K1 Ca antag 24.4
Cc1ccccc1NC(=O)C1CCCN1S(=O)(=O)c1ccc2c(c1)n(C)c(=O)c(=O)n2C (stereo not drawn)	none
COc1ccc(CC(=O)Nc2cccc(S(=O)(=O)N3CCCCCC3)c2)cc1OC	CHO parental Ca 48.8
O=C(COC(=O)c1ccc([N+](=O)[O-])o1)NCc1ccccc1	none
CC(C)(C)NC(=O)C(c1ccc(O)cc1)N(C(=O)CCC(=O)Nc1nccs1)c1ccc(F)cc1 (stereo not drawn)	none
CC(=O)c1ccc(OCC(=O)Nc2nnc(C3CC3)s2)cc1	none (no result: OX1R antag-1, CHO parental Ca, OX1R antag-2)
Cc1cc(/C=C2/SC(=S)N(c3ccc([N+](=O)[O-])cc3)C2=O)c(C)n1-c1cccnc1	none
Cn1c(N)c(C(=O)COC(=O)c2cc(S(=O)(=O)NCc3ccccc3)ccc2O)c(=O)n(C)c1=O	none (no result: OX1R antag-1, CHO parental Ca, OX1R antag-2)
CN(C)/C=N/c1ncc(C(=O)c2ccc3ccccc3c2)s1	OX1R antag-1 42
CC(=O)N1c2ccc(S(=O)(=O)N3CCCCC3)cc2CC1C(=O)NCc1ccccc1C (stereo not drawn)	none
CCOc1ccc(S(=O)(=O)N(C(=O)c2ccco2)c2cc3sc(=O)oc3c3ccccc23)cc1	CHO parental Ca 82, OX1R antag-2 69
CC(C)Cn1c(N)c(C(=O)COC(=O)CCc2nc3ccccc3c(=O)[nH]2)c(=O)n(C)c1=O	none
COc1cc(OC)cc(C(=O)NCc2cc(C)nc3ccccc23)c1	OX1R antag-1 62.9
Cc1c(C(=O)OCC(=O)N(C)Cc2ccc(Cl)cc2)oc2ccccc12	OX1R antag-1 53.3
Cc1ccc(NC(=O)c2nc(S(=O)(=O)Cc3ccccc3)ncc2Cl)cc1	CHO parental Ca 38.9
CCN(CCNC(=O)Nc1ccc(Cl)cc1)c1ccccc1	OX1R antag-1 118, CHO parental Ca 55, OX1R antag-2 64
CCCCc1ccc(S(=O)(=O)NC(=O)C2(C)CCN2C(=O)CCc2cccs2)cc1 (stereo not drawn)	none (no result: OX1R antag-1, CHO parental Ca, OX1R antag-2)
COc1cccc(Nc2nnc(SCc3cc([N+](=O)[O-])cc4c3OCOC4)s2)c1	OX1R antag-1 67.8
O=C(NCCN1CCN(c2ccccc2)CC1)Nc1ccc(Cl)cc1	M1 ag parental 16
NNC(=O)CNC(=O)Nc1n[nH]c(=S)s1	none (no result: OX1R antag-1, CHO parental Ca, OX1R antag-2)
CC1(C(=O)NS(=O)(=O)c2cccc(C#N)c2)CCN1C(=O)Cc1ccccc1 (stereo not drawn)	none (no result: OX1R antag-1, CHO parental Ca, OX1R antag-2)
O=C(CNC(=O)c1ccc2c(c1)OCCO2)N=Nc1c(O)[nH]c2ccccc12	none
N#CC(C#N)=C1C=CC=CN1/C(=C\c1ccco1)C(=O)c1ccc(Br)cc1	OX1R antag-1 61, CHO parental Ca 49
Cc1cc(N)n2ncc(-c3ccccc3)c2n1	none
COc1ccc(Br)c(C=O)c1OS(=O)(=O)c1ccc(C)cc1	none (no result: OX1R antag-1, CHO parental Ca, OX1R antag-2)
O=C(CN1C(=O)NC2(CCCC2)C1=O)NNC(=O)c1ccc(F)cc1	none
CCCn1c(SCC(=O)N2N=C3/C(=C/c4ccc(OC)cc4)CCCC3C2c2ccc(OC)cc2)n[nH]c1=O (stereo not drawn)	M1 ag parental 24.5
CC(C)C(=O)N1CCN(c2ccccc2NC(=O)c2ccc([N+](=O)[O-])o2)CC1	OX1R antag-1 61.2
COc1ccc(CCNC(=O)C(=O)NCc2ccc(Cl)cc2)cc1OC	none
CCCSc1nc2cc(C)c(C)cc2n1CC(C)O (stereo not drawn)	none
COc1ccccc1C(=O)COC(=O)c1ccccc1O	none
Nc1c(-c2ccccc2)nc(Cl)nc1-c1ccccc1	none
CCCCCCCC/C=C\CCCCCCCC(=O)NCCc1ccc(O)c(O)c1	CHO parental Ca 36
COc1ccc2oc(=N)c(C(=O)Nc3ccc(C)cc3)cc2c1	none (no result: OX1R antag-1, CHO parental Ca, OX1R antag-2)
COc1cc2c3c(c1)C(C)CC(C)(C)N3C(=O)C2=O (stereo not drawn)	OX1R antag-1 44
O=C(c1ccc(Cl)c([N+](=O)[O-])c1)N1CCN(Cc2ccc3c(c2)OCO3)CC1	M1 ag parental 16
Cc1ccc(S(=O)(=O)N2CCOCC2)cc1NC(=O)COc1ccc(C(=O)c2ccccc2)cc1	M1 ag parental 16
C=CCN1C(=O)C2(NC(=O)c3ccccc3N2)c2ccccc21 (stereo not drawn)	none
Cc1cccc(N(CC(=O)NCCSc2ccccn2)S(=O)(=O)c2ccccc2)c1	none
COc1ccc(OCC(=O)Nc2ccc(S(=O)(=O)N3CCOCC3)cc2)cc1	none
CCC(=O)Nc1cccc(NC(=S)NC(=O)c2ccc(Cl)cc2Cl)c1	none
Cc1ccc(-c2nc3c(Cl)cc(C(F)(F)F)cn3c2Cc2cccc(F)c2)cc1	none (no result: OX1R antag-1, CHO parental Ca, OX1R antag-2)
COC(=O)c1cc(NC(=O)Nc2cccc(Cl)c2)ccc1Cl	OX1R antag-1 50, M1 ag parental 18, OX1R antag-2 46, CHO-K1 Ca antag 24
CC1=C([N+](=O)[O-])C(c2ccccc2Cl)NC(=O)N1C (stereo not drawn)	M1 ag parental 17
O=C(CCCCCCCC(=O)N1CCCC1)N1CCCC1	none (no result: OX1R antag-1, CHO parental Ca, OX1R antag-2)
O=S(=O)(c1ccc(SCCOc2ccc(Cl)cc2)nc1)N1CCCC1	CHO parental Ca 30.0
N#CC1=C(N)SC(N)=C(C#N)C1CCc1ccccc1	CHO-K1 Ca antag 28.5
CC(=O)Nc1nc(-c2ccc([N+](=O)[O-])cc2)cs1	none
Cc1ccc(C(=O)N/N=C\c2ccc([N+](=O)[O-])o2)cn1	OX1R antag-1 70
CNC(C)C#Cc1ccc2c(=O)c3c(OC)cccc3oc2c1 (stereo not drawn)	none (no result: M1 ag parental, CHO-K1 Ca antag, M1 PAM parental)
CN(C)c1ccc(/C=C/c2ccc3c4ccccc4ccc3[n+]2-c2ccccc2)cc1	M1 ag parental 15.7, CHO-K1 Ca antag 40.7 (no result: OX1R antag-1, CHO parental Ca, OX1R antag-2)
CCC1Sc2ccc(S(=O)(=O)Nc3ccc(OC)cc3)cc2NC1=O (stereo not drawn)	M1 ag parental 18.3
NS(=O)(=O)c1ccc(N2CCN(C(=O)C3COc4ccccc4O3)CC2)nc1 (stereo not drawn)	none (no result: OX1R antag-1, CHO parental Ca, OX1R antag-2)
CCCn1nc(C(=O)NNC(=O)CCCOc2ccc(OC)cc2)c2ccccc2c1=O	none
O=C(NCc1ccccc1Cl)c1ccc2c(=O)n(CCCN3CCCC3=O)c(=S)[nH]c2c1	CHO-K1 Ca antag 30
COc1ccccc1N(CC(O)Cn1c(C)nc2ccccc21)S(=O)(=O)c1ccccc1 (stereo not drawn)	OX1R antag-1 63
O=C(CCCOc1ccc(Br)cc1)Nc1ccc(S(=O)(=O)N2CCOCC2)cc1	CHO parental Ca 35
Cc1cccc(CS(=O)(=O)c2ncc(Cl)c(C(=O)Nc3c(C)cccc3C)n2)c1	OX1R antag-1 88.8, OX1R antag-2 76.9
O=C(NNC(=S)NC(=O)c1ccc(F)cc1)c1ccncc1	none
